According to ChEMBL document CHEMBL1250547, “Synthesis and evaluation of original amidoximes as antileishmanial agents” (Bioorg Med Chem, 2010):

How the values were obtained:
[1] = test system: Leishmania donovani; experiment: Antileishmanial activity against promastigotes of Leishmania donovani HOM/IN/01/2001 after 72 hrs by flow cytometry; assay type: functional, organism-based; conditions: HOM/IN/01/2001, 72 h
Method in brief: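 GFP-transfected late log-phase promastigotes in M199 with 10% FCS and 500 µg/mL G418, seeded at about 10⁵ parasites/mL; compounds in DMSO (final <0.5% v/v) over a concentration range in duplicate; 72 h at 27 °C; growth read by green fluorescence flow cytometry; DMSO and pentamidine controls; IC50 versus control by non-linear regression of dose-response curves.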

[2] = test system: THP-1; experiment: Cytotoxicity against human THP1 cells after 72 hrs by flow cytometry; assay type: cell-based; conditions: THP-1, 72 h
Method in brief: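 Late log-phase THP1 monocytes in phenol red-free RPMI 1640 with 10% FCS, 2% L-glutamine, 1% penicillin-streptomycin; compound range in duplicate, DMSO final <0.5% v/v; 72 h at 37 °C, 6% CO2; propidium iodide staining, live cells counted by flow cytometry; doxorubicin, pentamidine and solvent controls; IC50 by non-linear regression, mean of three independent experiments.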

[3] = Selectivity index, ratio of IC50 for human THP1 cells to IC50 for promastigotes of Leishmania donovani HOM/IN/01/2001; assay type: toxicity, cell-based, THP-1; conditions: read-out: Selectivity Index

Row | IC50 [1] | SMILES | IC50 [2] | selectivity ratio [3]
1 | > 50 µM | CC1(Cc2ccccc2)CC(S(=O)(=O)c2ccc(/C=C/c3ccc(/C(N)=N/O)cc3)cc2)=C(c2ccc(/C(N)=N/O)cc2)O1 (centres undefined) | > 50 µM | 
2 | 39.1 µM | N/C(=N\O)c1ccc(Nc2ccc(S(=O)(=O)C3=C(c4ccc(/C(N)=N/O)cc4)OC(c4ccccc4)(c4ccccc4)C3)cc2)cc1 | > 50 µM | > 1.3
3 | 20.6 µM | N/C(=N\O)c1ccc(C2=C(S(=O)(=O)c3ccccc3)CC(c3ccccc3)(c3ccccc3)O2)cc1 | 30.6 µM | 1.5
4 | 74.3 µM | N/C(=N\O)c1ccc(C2=C(S(=O)(=O)c3ccc(/C(N)=N/O)cc3)CC(c3ccccc3)(c3ccccc3)O2)cc1 | 119 µM | 1.6
5 |  | COc1cccc2c1C(=O)c1c(O)c3c(c(O)c1C2=O)C[C@@](O)(C(=O)CO)C[C@@H]3O[C@H]1C[C@H](N)[C@H](O)[C@H](C)O1 [DOXORUBICIN] | 0.008 µM | 
6 | 11.2 µM | N=C(N)c1ccc(OCCCCCOc2ccc(C(=N)N)cc2)cc1 [PENTAMIDINE] | 31.2 µM | 2.8
7 | > 50 µM | CC1(Cc2ccccc2)CC(S(=O)(=O)c2ccc(Nc3ccc(/C(N)=N/O)cc3)cc2)=C(c2ccc(/C(N)=N/O)cc2)O1 (centres undefined) | 47.6 µM | < 1
8 | > 125 µM | N/C(=N\O)c1ccc(C(=O)CS(=O)(=O)c2ccccc2)cc1 | > 125 µM | 
9 | > 50 µM | N/C(=N\O)c1ccc(S(=O)(=O)C2=C(c3ccc(Nc4cccc(/C(N)=N/O)c4)cc3)OC(c3ccccc3)(c3ccccc3)C2)cc1 | 48.1 µM | < 1
10 | 17.1 µM | CC1(Cc2ccccc2)CC(S(=O)(=O)c2ccc(/C(N)=N/O)cc2)=C(c2ccc(/C=C/c3ccc(/C(N)=N/O)cc3)cc2)O1 (centres undefined) | 23.4 µM | 1.4
11 | 50 µM | N/C(=N\O)c1ccc(/C=C/c2ccc(S(=O)(=O)C3=C(c4ccc(/C(N)=N/O)cc4)OC(c4ccccc4)(c4ccccc4)C3)cc2)cc1 | > 10 µM | > 0.2
12 | > 125 µM | N/C(=N\O)c1ccc(C(=O)CS(=O)(=O)c2ccc(/C(N)=N/O)cc2)cc1 | > 125 µM | 
13 | 48.3 µM | CC1(Cc2ccccc2)CC(S(=O)(=O)c2ccc(Nc3ccccc3/C(N)=N/O)cc2)=C(c2ccc(/C(N)=N/O)cc2)O1 (centres undefined) | 48.4 µM | 1
14 | > 50 µM | N/C(=N\O)c1ccc(C2=C(S(=O)(=O)c3ccc(Nc4cccc(/C(N)=N/O)c4)cc3)CC(c3ccccc3)(c3ccccc3)O2)cc1 | > 50 µM | 
15 | 30.3 µM | CC1(Cc2ccccc2)CC(S(=O)(=O)c2ccccc2)=C(c2ccc(/C(N)=N/O)cc2)O1 (centres undefined) | 94.6 µM | 3.1
16 | 13.3 µM | N/C(=N\O)c1ccc(S(=O)(=O)C2=C(c3ccc(Nc4ccccc4/C(N)=N/O)cc3)OC(c3ccccc3)(c3ccccc3)C2)cc1 | 47.8 µM | 3.6
17 | 30.1 µM | CC1(Cc2ccccc2)CC(S(=O)(=O)c2ccc(/C(N)=N/O)cc2)=C(c2ccc(Nc3ccc(/C(N)=N/O)cc3)cc2)O1 (centres undefined) | 9.8 µM | 0.3
18 | 8.3 µM | CC1(Cc2ccccc2)CC(S(=O)(=O)c2ccc(/C(N)=N/O)cc2)=C(c2ccccc2)O1 (centres undefined) | 54.7 µM | 6.6
19 | 17.6 µM | N/C(=N\O)c1ccc(S(=O)(=O)C2=C(c3ccccc3)OC(c3ccccc3)(c3ccccc3)C2)cc1 | 37.9 µM | 2.1
20 | > 50 µM | CC1(Cc2ccccc2)CC(S(=O)(=O)c2ccc(/C(N)=N/O)cc2)=C(c2ccc(Nc3cccc(/C(N)=N/O)c3)cc2)O1 (centres undefined) | 44 µM | < 0.9
21 | > 50 µM | N/C(=N\O)c1ccc(Nc2ccc(C3=C(S(=O)(=O)c4ccc(/C(N)=N/O)cc4)CC(c4ccccc4)(c4ccccc4)O3)cc2)cc1 | 48.9 µM | < 1
22 | > 50 µM | N/C(=N\O)c1ccc(/C=C/c2ccc(C3=C(S(=O)(=O)c4ccc(/C(N)=N/O)cc4)CC(c4ccccc4)(c4ccccc4)O3)cc2)cc1 | 41.3 µM | < 0.9
23 | > 125 µM | N/C(=N\O)c1ccc(S(=O)(=O)CC(=O)c2ccccc2)cc1 | > 125 µM | 
24 | > 50 µM | CC1(Cc2ccccc2)CC(S(=O)(=O)c2ccc(Nc3cccc(/C(N)=N/O)c3)cc2)=C(c2ccc(/C(N)=N/O)cc2)O1 (centres undefined) | 46.6 µM | < 1
25 | 8.8 µM | CC1(Cc2ccccc2)CC(S(=O)(=O)c2ccc(/C(N)=N/O)cc2)=C(c2ccc(Nc3ccccc3/C(N)=N/O)cc2)O1 (centres undefined) | 48.1 µM | 5.5
26 | 39.1 µM | N/C(=N\O)c1ccc(C2=C(S(=O)(=O)c3ccc(Nc4ccccc4/C(N)=N/O)cc3)CC(c3ccccc3)(c3ccccc3)O2)cc1 | > 50 µM | > 1.3
27 | 99.5 µM | CC1(Cc2ccccc2)CC(S(=O)(=O)c2ccc(/C(N)=N/O)cc2)=C(c2ccc(/C(N)=N/O)cc2)O1 (centres undefined) | 99.5 µM | 1
